A short description of series [1]: folding enthalpy; higher = less favourable; fluorescence melt of hairpins on a sequencing array, two-state fit. To be noted: sodium 0.088 M. The method in brief:
(§1)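 Melting temperature and folding enthalpy were derived from bootstrapped two-state fits. The fitted temperatures were raised by 9.35 °C to agree with UV melts, and four replicates were combined by inverse variance. The underlying data were Cy3 fluorescence images of library hairpins, with annealed Cy3 and quencher oligos, on a sequenced MiSeq flow cell in 50 mM Na-HEPES pH 8.0, 25 mM NaCl, taken in 2.5 °C steps up to 60 °C, normalised to pre-quench Cy3 and to control constructs.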

A short description of series [2]: melting temperature; fluorescence melt of hairpins on a sequencing array, two-state fit, raised by 9.35 °C to match UV melts. To be noted: sodium 0.088 M. An outline of the steps: as §1

Regarding GGCGCTGGAAACGGCGTC (.(((.(....).))).), the folding enthalpy in series [1] was -28 kcal/mol. The Tm in series [2] is 54.3 °C.
For GATCCCAACCGGGATC ((((((....)))))), in series [1], the folding enthalpy was -35.1 kcal/mol. In series [2], the Tm was 63.4 °C.
Regarding GGCCGCGAAAGCGGGGCC ((((((....)))..))), the folding enthalpy in series [1] was -12.7 kcal/mol. In addition, in series [2], the Tm was determined as 63.6 °C.
For the sequence GGGCGAGGAAACTCACCC (((.(((....))).))), the folding enthalpy in series [1] was -41 kcal/mol. Also, the Tm in series [2] was 49.6 °C.
For the sequence GTCCCTGGAAACAGAGAC (((.(((....))).))), the folding enthalpy in series [1] is -28.4 kcal/mol. The Tm in series [2] was 36.3 °C.
For the sequence GACTACGAAAGTAGCGTC ((((((....)))..))), the folding enthalpy in series [1] is -12.7 kcal/mol. Besides, the Tm in series [2] was determined as 43.8 °C.
On to GTCTTCGGAAACGAGGAC (((.(((....))).))), for which the folding enthalpy in series [1] is -39.1 kcal/mol. In addition, in series [2], the Tm was determined as 49.7 °C.
For the sequence GGTCGGCGAAAGCCCACC (((.(((....))).))), the folding enthalpy in series [1] was -21.7 kcal/mol. Also, the Tm in series [2] was found to be 46.9 °C.
Take GCCTGGCGAAAGCATGGC (((..((....))..))): the folding enthalpy in series [1] was -23.7 kcal/mol. For the same sequence, in series [2], the Tm came to 60.4 °C.
Consider GTTAACCCGAAAGGGAAC (((..(((....)))))), for which the folding enthalpy in series [1] is -12.2 kcal/mol. For the same sequence, the Tm in series [2] came to 25.9 °C.
GATCATACGATGATC ((((((...)))))): the folding enthalpy in series [1] was -29.4 kcal/mol. The Tm in series [2] was found to be 46.9 °C.
The matching figures for GAGATGGGAAACCGTCTC ((((.((....)).)))): -38.2 kcal/mol and 49.6 °C.
With GCGTTGTACGC ((((...)))), the folding enthalpy in series [1] was -19 kcal/mol. The Tm in series [2] came to 65.8 °C.
For the sequence GCGTGGTCGAAAGACCGC (((..(((....)))))), the folding enthalpy in series [1] is -10.9 kcal/mol. The Tm in series [2] was 53.2 °C.
Turning to GATCTATGTGTAGATC ((((((....)))))), in series [1], the folding enthalpy is -49.8 kcal/mol. For the same sequence, the Tm in series [2] amounted to 48 °C.
The matching figures for GGGGACGAAAGTCCACCC ((((((....)))..))): -11.2 kcal/mol and 55.2 °C.
For GGCCACGAAAGTGCAGCC ((((((....)))..))), the folding enthalpy in series [1] is -19.9 kcal/mol. Besides, the Tm in series [2] amounted to 49.9 °C.
The matching figures for GGCTGCGAAAGCATTGCC ((((((....)))..))): -19.5 kcal/mol and 52.8 °C.
GCGAAGACTCGC ((((....)))): the folding enthalpy in series [1] is -15.8 kcal/mol. Moreover, the Tm in series [2] stood at 44.8 °C.
The matching figures for TAAGGGAAACCTTA (((((....))))): -10.6 kcal/mol and 29.1 °C.
Regarding GTCGTAGGAAACTACAAC ((.((((....)))).)), the folding enthalpy in series [1] was -21 kcal/mol. Besides, in series [2], the Tm came to 30 °C.
As for GATCTTGCATAAGATC ((((((....)))))), the folding enthalpy in series [1] was -39.9 kcal/mol. The Tm in series [2] was 50.9 °C.
The matching figures for GCGATGCGAAAGCGTGGC ((.(.((....)).).)): -21.6 kcal/mol and 54.7 °C.
With GATCCAACCCTGGATC ((((((....)))))), the folding enthalpy in series [1] was -29 kcal/mol. The Tm in series [2] was 48.3 °C.
The matching figures for GCCAGCGGAAACGCCGGC (((.(((....))).))): -26.3 kcal/mol and 57.1 °C.
Turning to GTTATTGGAAACAATAAC (((((((....))))))), the folding enthalpy in series [1] was -35 kcal/mol. For the same sequence, in series [2], the Tm came out at 49.7 °C.
As for GGGAAGGAAACTTCCC ((((((....)))))), in series [1], the folding enthalpy was -31.8 kcal/mol. In addition, in series [2], the Tm was determined as 58.1 °C.
Take GCGACGCGAAAGCCTCGC ((((.((....)).)))): the folding enthalpy in series [1] was -33.3 kcal/mol. The Tm in series [2] came out at 60.4 °C.
For GCATGGCGAAAGCCTGGC ((..(((....)))..)), the folding enthalpy in series [1] was -18.4 kcal/mol. Further, the Tm in series [2] stood at 53.4 °C.
As for GAGCCACGAAAGTGACTC (((.(((....))).))), the folding enthalpy in series [1] was -45.2 kcal/mol. Moreover, the Tm in series [2] was 54.5 °C.
Take GGAGGAGCGAAAGCTTCC (((..(((....)))))): the folding enthalpy in series [1] was -13.4 kcal/mol. Besides, the Tm in series [2] came out at 38.6 °C.
With GATCGACTCCTCGATC ((((((....)))))), the folding enthalpy in series [1] was -38.6 kcal/mol. For the same sequence, the Tm in series [2] is 51.6 °C.
Consider GGCTTCGAAAGAAGGCC ((((((....))).))), for which the folding enthalpy in series [1] was -26.8 kcal/mol. For the same sequence, in series [2], the Tm was found to be 57.9 °C.
Regarding GATCTTAGTCAAGATC ((((((....)))))), in series [1], the folding enthalpy was -31.4 kcal/mol. Also, the Tm in series [2] was 42.2 °C.
For the sequence GATCGTAAACACGATC ((((((....)))))), the folding enthalpy in series [1] was -36.9 kcal/mol. For the same sequence, the Tm in series [2] was found to be 52 °C.
In the case of GTAAGCGAAAGCTACTAC ((((((....)))..))), in series [1], the folding enthalpy was -14.1 kcal/mol. Further, the Tm in series [2] came out at 47.5 °C.
Regarding GCAGACGAAAGTCCTTGC ((((((....)))..))), the folding enthalpy in series [1] was -12.3 kcal/mol. For the same sequence, in series [2], the Tm turned out to be 32.5 °C.
